Experimental data: ChEMBL document CHEMBL4304813 (ACS Med Chem Lett, 2019)
≈ marks a conversion by molar mass, not a printed value. Calls of active or inactive are those of the source. No cut-off for these calls is given here.

Assays:
[1] = Microsomal stability in human liver microsomes assessed as half-life at 1 uM in presence of NADPH/phosphate buffer by LC-MS/MS analysis; type: ADME, Microsome
[2] = Microsomal stability in human liver microsomes assessed as intrinsic clearance at 1 uM in presence of NADPH/phosphate buffer by LC-MS/MS analysis; type: ADME, Microsome; settings: read-out: CLH
[3] = species on record: Mus musculus; assay: Inhibition of Hedgehog signaling pathway in mouse C3H10T1/2 cells assessed as reduction in recombinant mouse sonic hedgehog/oxysterol-induced Gli1 mRNA expression by q-PCR analysis; type: cell-based
[4] = Inhibition of Hedgehog signaling pathway in mouse ASZ001 cells assessed as decrease in Gli1 mRNA expression after 48 hrs by qRT-PCR analysis; type: cell-based; settings: ASZ001, 48 h
In short: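 Hh-dependent murine basal cell carcinoma line ASZ001; read-out is Gli1 mRNA expression. IC50 given as mean ± SEM of at least two separate experiments, each run in triplicate.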

[5] = Aqueous solubility of the compound; type: physicochemical; settings: buffer
[6] = Solubility in PBS at pH 7.4 under shaking condition by HPLC analysis; type: physicochemical
[7] = Growth inhibition of human HC04 cells assessed as decrease in cell viability after 72 hrs by CellTiter96 AQueous non radioactive cell proliferation assay
In short: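 HC-04 is a human hepatocyte-derived line rich in drug-metabolizing enzymes. Anti-proliferative activity is reported as GI50.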

[8] = species on record: Mus musculus; assay: Potency index, ratio of ITZ IC50 to test compound IC50 for inhibition of Hedgehog signaling pathway in mouse ASZ001 cells assessed as decrease in Gli1 mRNA expression after 48 hrs by qRT-PCR analysis; type: cell-based
[9] = test system: MEF; assay: Inhibition of Hedgehog signaling pathway in Sufu-deficient mouse MEF cells assessed as decrease in Gli1 mRNA expression by q-PCR analysis relative to control; type: cell-based
[10] = Solubility in PBS at pH 4 under shaking condition by HPLC analysis; type: physicochemical
[11] = Drug metabolism in human liver microsomes assessed as increase in oxidized metabolite formation at 1 uM in presence of NADPH by LC-MS/MS analysis; type: ADME, Microsome
[12] = Drug metabolism in human liver microsomes assessed as increase in 1-(4-(((2S,4R)-2-(2,4-dichlorophenyl)-2-methyl-1,3-dioxolan-4-yl)methoxy)phenyl)piperazine formation at 1 uM in presence of NADPH by LC-MS/MS analysis; type: ADME, Microsome
[13] = Drug level in human liver microsomes treated with 1-(4-(4-(((2S,4R)-2-(2,4-dichlorophenyl)-2-methyl-1,3-dioxolan-4-yl)methoxy)phenyl)piperazin-1-yl)-2-(3-hydroxyphenyl)ethanone assessed as increase in 1-(4-(((2S,4R)-2-(2,4-dichlorophenyl)-2-methyl-1,3-dioxolan-4-yl)methoxy)phenyl)piperazine formation at 1 uM in presence of NADPH by LC-MS/MS analysis; type: ADME, Microsome
[14] = Drug level in human liver microsomes treated with 1-(4-(4-(((2S,4R)-2-(2,4-dichlorophenyl)-2-methyl-1,3-dioxolan-4-yl)methoxy)phenyl)piperazin-1-yl)-3-(3-hydroxyphenyl)propan-1-one formation at 1 uM in presence of NADPH by LC-MS/MS analysis; type: ADME, Microsome

SMILES	half-life at 1 µM [1] [min]	microsomal CLint at 1 µM [2] [µL/min/mg]	IC50 [4] [nM]	further results
C[C@]1(c2ccc(Cl)cc2Cl)OC[C@@H](COc2ccc(N3CCN(C(=O)CCc4cccc(O)c4)CC3)cc2)O1	3.2	218	81	inhibition [3]: Active; solubility [5]: Soluble; solubility [6]: 0.03 µM (≈ 0.0171 µg/mL); GI50 at 72 h [7]: 13200 nM; Ratio IC50 [8]: 2
C[C@]1(c2ccc(Cl)cc2Cl)OC[C@@H](COc2ccc(N3CCN(C(=O)c4cccc(O)c4)CC3)cc2)O1	15.9	43	260	
C[C@]1(c2ccc(Cl)cc2Cl)OC[C@@H](COc2ccc(N3CCN(C(=O)CCc4ccc(O)c(O)c4)CC3)cc2)O1	6.6	105	89	solubility [6]: 0.84 µM (≈ 0.494 µg/mL)
CCC(C)n1ncn(-c2ccc(N3CCN(c4ccc(OCC5COC(Cn6cncn6)(c6ccc(Cl)cc6Cl)O5)cc4)CC3)cc2)c1=O (stereo unspecified) [ITRACONAZOLE]			140	inhibition [3]: Active; inhibition [9]: inactive
C[C@]1(c2ccc(Cl)cc2Cl)OC[C@@H](COc2ccc(N3CCN(C(=O)c4ccccn4)CC3)cc2)O1			1420	
C[C@]1(c2ccc(Cl)cc2Cl)OC[C@@H](COc2ccc(N3CCN(C(=O)CCc4ccccc4)CC3)cc2)O1			230	
C[C@]1(c2ccc(Cl)cc2Cl)OC[C@@H](COc2ccc(N3CCN(C(=O)N/N=C/c4ccc(O)cc4)CC3)cc2)O1	11.4	60	960	solubility [10]: 0.05 µM (≈ 0.0293 µg/mL); solubility [6]: 0.02 µM (≈ 0.0117 µg/mL)
C[C@]1(c2ccc(Cl)cc2Cl)OC[C@@H](COc2ccc(N3CCN(C(=O)Cc4cccc(O)c4)CC3)cc2)O1	20.4	33.9	380	Drug metabolism [11]: Metabolite_Detected; Drug metabolism [12]: Metabolite_Detected
C[C@]1(c2ccc(Cl)cc2Cl)OC[C@@H](COc2ccc(N3CCNCC3)cc2)O1	50.7	13.7	22	inhibition [3]: Active; Drug uptake [13]: Active; Drug uptake [14]: Active; solubility [5]: Soluble; inhibition [9]: inactive; GI50 at 72 h [7]: 27300 nM
C[C@]1(c2ccc(Cl)cc2Cl)OC[C@@H](COc2ccc(N3CCN(C(=O)/C=C/c4cccc(O)c4)CC3)cc2)O1			220	
C[C@]1(c2ccc(Cl)cc2Cl)OC[C@@H](COc2ccc(N3CCN(CCCc4cccc(O)c4)CC3)cc2)O1	14	50	870	solubility [10]: 0.13 µM (≈ 0.0725 µg/mL); solubility [6]: 0.02 µM (≈ 0.0112 µg/mL)
C[C@]1(c2ccc(Cl)cc2Cl)OC[C@@H](COc2ccc(N3CCN(C(=O)c4ccc([N+](=O)[O-])cc4)CC3)cc2)O1			160	
C[C@@]1(c2ccc(Cl)cc2Cl)OC[C@@H](COc2ccc(N3CCN(C(=O)N/N=C/c4cccc(O)c4)CC3)cc2)O1			580	
C[C@]1(c2ccc(Cl)cc2Cl)OC[C@@H](COc2ccc(N3CCN(C(=O)CCc4ccc(O)cc4)CC3)cc2)O1			260	
C[C@]1(c2ccc(Cl)cc2Cl)OC[C@@H](COc2ccc(N3CCN(C(=O)/C=C/c4ccc(O)cc4)CC3)cc2)O1			360	
C[C@]1(c2ccc(Cl)cc2Cl)OC[C@@H](COc2ccc(N3CCN(C(=O)c4cccnc4)CC3)cc2)O1			1300	
C[C@]1(c2ccc(Cl)cc2Cl)OC[C@@H](COc2ccc(N3CCN(C(=O)CCCc4ccc(O)cc4)CC3)cc2)O1			470	
C[C@]1(c2ccc(Cl)cc2Cl)OC[C@@H](COc2ccc(N3CCN(C(=O)c4ccc(O)cc4)CC3)cc2)O1			580	
C[C@]1(c2ccc(Cl)cc2Cl)OC[C@@H](COc2ccc(N3CCN(C(=O)c4ccc(N)cc4)CC3)cc2)O1			280	
C[C@]1(c2ccc(Cl)cc2Cl)OC[C@@H](COc2ccc(N3CCN(C(=O)N/N=C/c4cccc(O)c4)CC3)cc2)O1			120	
COc1cccc(CCC(=O)N2CCN(c3ccc(OC[C@@H]4CO[C@](C)(c5ccc(Cl)cc5Cl)O4)cc3)CC2)c1			460	
C[C@]1(c2ccc(Cl)cc2Cl)OC[C@@H](COc2ccc(N3CCN(C(=O)c4ccncc4)CC3)cc2)O1			570	
